Screening data deposited in PubChem BioAssay by several laboratories.
A selection: hits, their analogues and other compounds. The true share with any hit is near 2%.
PKD1 kinase inh = PKD1 (human) kinase inhibition; 0.056% of 200,000 active; Q15139; inhibition, % (no concentration beside the values); PKD1 kinase fluorescence polarization assay
MEX-5 binding = C. elegans MEX-5 TCR-2 RNA binding activity | Q9XUB2 | MEX-5/FITC-TCR2 RNA binding, fluorescence polarization; hits give low values | activity score (negative = inhibition of binding), % at 10 µM | 0.38% of 300,000 active;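 active means inhibition past about -25% in most replicates, and total fluorescence under double the plate's negative control median, limit read from the data; inconclusive means replicates evenly split on the limit, or fluorescence at least double controls; inactive means too little inhibition in most replicates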
RanGTP-Imp inh = inhibitors of RanGTP-importin-beta interaction, primary screen, biochemical, FRET, CFP-Ran, YFP-importin-beta, homogeneous | cell-free CFP-Ran/YFP-importin-beta FRET ratio | inhibition, % (no concentration beside the values) | 1.1% of 300,000 active | AID 2216;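 active means more than half of the replicate wells show a fall in the fluorescence ratio signal beyond about 16%, limit read from the data, passing the limit was not always enough; inconclusive means exactly half of the replicate wells pass the set limit; inactive means fewer than half of replicates pass the limit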
Runt-SMMHC FRET = blocks binding of human RUNX1 Runt domain to CBFb-SMMHC; 0.74% of 220,000 active; Cerulean-Runt/Venus-CBFb-SMMHC FRET ratio 530/480, 1 h; Q01196+Q13951; inhibition, % at 20 µM;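 active means mean inhibition across duplicate retests at 20 µM reaching about 50%, limit read from the data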;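 further: inhibitors lower the FRET ratio by blocking Runt binding to CBFb-SMMHC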
Target sequence (Q01196 whole entry, looked up, the tested form may be a part): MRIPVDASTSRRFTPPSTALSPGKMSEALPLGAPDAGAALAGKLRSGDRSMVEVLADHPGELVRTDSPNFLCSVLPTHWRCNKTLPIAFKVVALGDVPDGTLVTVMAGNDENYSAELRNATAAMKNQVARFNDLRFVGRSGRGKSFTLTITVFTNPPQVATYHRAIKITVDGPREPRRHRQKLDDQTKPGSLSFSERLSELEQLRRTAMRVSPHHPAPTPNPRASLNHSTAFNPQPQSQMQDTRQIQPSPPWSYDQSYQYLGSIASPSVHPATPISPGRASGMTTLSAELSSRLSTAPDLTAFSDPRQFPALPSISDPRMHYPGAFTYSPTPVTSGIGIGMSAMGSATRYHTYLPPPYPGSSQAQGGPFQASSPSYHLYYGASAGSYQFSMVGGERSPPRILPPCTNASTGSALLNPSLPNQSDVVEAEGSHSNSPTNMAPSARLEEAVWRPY
Target sequence (Q13951 whole entry, looked up, the tested form may be a part): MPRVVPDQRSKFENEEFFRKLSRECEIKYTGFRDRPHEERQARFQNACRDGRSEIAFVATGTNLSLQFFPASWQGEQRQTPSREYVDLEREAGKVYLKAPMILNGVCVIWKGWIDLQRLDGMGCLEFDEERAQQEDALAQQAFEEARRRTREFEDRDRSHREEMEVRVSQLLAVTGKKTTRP
EBV gp42 block = EBV gp42 inhibition. Q1HVG2. 0.42% of 220,000 active. inhibition, % (tested at 21.74 µM). Fluorescence polarization binding assay, mP read-out. AID 1085
Runt-CBFb FRET = Runt domain-CBFb interaction inhibition; Q01196+Q13951; Cerulean-Runt/Venus-CBFb FRET ratio 530/480, 1 h; inhibition, % at 20 µM; 0.46% of 220,000 active;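 active means inhibition over about 50% at 20 µM in the single-dose screen, limit read from the data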
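Assay system: Cerulean-Runt domain fusion protein, energy donor; Signal: fluorescence energy transfer, 422 nm excitation, 530/480 nm emission; Timing: 1 h compound exposure, room temperature; Control set: unlabeled CBFb; Medium: Tris buffer pH 7.5 with salts and BSA; Compound: single test concentration of 20 µM, 1% DMSO final; Probe or stimulus: Venus-CBFb 100 nM.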
Numbers stand for hits; i = inactive; ? = inconclusive; nt = no result given; ! = a repeat was not active. Unless noted, no stated cut-off is given here; in the data, active means inhibition above about 50%; inactive means the rest.

SMILES	PKD1 kinase inh	MEX-5 binding	RanGTP-Imp inh	Runt-SMMHC FRET	EBV gp42 block	Runt-CBFb FRET
O=C1NC(=O)N(Cc2ccco2)C(=O)/C1=C/c1ccc(-c2cccc([N+](=O)[O-])c2)o1	i	i	nt	i	90.6	i
CCCCn1c(=O)c(C(=O)Nc2nc3ccccc3[nH]2)c(O)c2ccccc21	nt	nt	nt	i	nt	i
CCOc1ccc(NC2=NCCCS2)cc1	nt	i	?	nt	nt	nt
Nc1c(C(=O)NCc2ccco2)c2nc3ccccc3nc2n1CCN1CCOCC1	i	i	46.4	80.9	i	i
CN1Cc2c(c(C#N)c(N)n(C)c2=S)CC1(C)C	i	-48	i	i	52	i
CCOC(=O)c1c(N)n(Cc2ccco2)c2nc3ccccc3nc12	i	nt	nt	70.5	i	i
CN1CCC2(CC1)C(C#N)=C(N)NC(S)=C2C#N	i	-43!	i	i	i	i
NC1=NC(=O)C(c2ccccc2)O1 (stereo not drawn)	nt	nt	nt	i	i	i
Cc1cccc(-n2c(/C=C/c3ccccn3)nc3ccccc3c2=O)c1	nt	i	i	nt	nt	nt
N#CC(C#N)=Cc1ccc(N2CCOCC2)cc1	nt	-27.3	?	i	i	i
N#CC1=C(N)Oc2cc(O)ccc2C1c1ccc2c(c1)OCO2 (stereo not drawn)	i	i	67	90	i	i
O=C1NC2NC(=O)N([N+](=O)[O-])C2N1 (stereo not drawn)	nt	i	i	i	i	i
C=CCN1C(=O)NC(=O)/C(=C\c2ccc(-c3ccccc3[N+](=O)[O-])o2)C1=O	i	i	i	i	i	i
CCCCn1c(=O)c(C(=O)NCc2ccccc2OC)c(O)c2ccccc21	nt	i	i	nt	nt	nt
CCS(=O)(=O)NCc1nnc2n1-c1ccc(Br)cc1C(c1ccccc1Cl)=NC2	nt	i	i	nt	nt	nt
COCCCn1c(N)c(C(=O)NCCC(C)C)c2nc3ccccc3nc21	i	i	103	i	i	i
COc1ccc(N2C(=O)NC(=O)/C(=C/c3ccc(N4CCOCC4)cc3)C2=O)cc1	i	i	i	i	i	i
O=C1NC(=S)N(c2ccc(F)cc2)C(=O)/C1=C/c1ccccc1O	nt	i	i	nt	nt	nt
COc1ccc(Cn2c(N)c(C(=O)NCc3ccco3)c3nc4ccccc4nc32)cc1	i	i	61.1	99.7	i	i
CN1CCN(Cc2cc3c(cc2[N+](=O)[O-])OCO3)CC1	nt	i	i	nt	nt	nt
Cc1cc(/C=C2\C(=O)NC(=O)N(Cc3ccccc3)C2=O)c(C)n1C1CC1	i	-58.2	?	i	i	i
COC(=O)Cn1cc(/C=C2\C(=O)NC(=O)N(c3ccc(OC)cc3)C2=O)c2ccccc21	nt	-53.8	i	nt	nt	nt
CN(C)[C@@H]1C(=O)C(C(N)=O)=C(O)[C@@]2(O)C(=O)C3=C(O)c4c(O)cccc4[C@@](C)(O)[C@H]3[C@H](O)[C@@H]12	i	-84	i	i	i	i
CCCCOCCCn1c(N)c(C(=O)OCCOC)c2nc3ccccc3nc21	i	i	?	103	i	i
COc1cccc(-n2c(O)c(C=NCCN3CCNCC3)c(=O)[nH]c2=S)c1	nt	i	i	nt	nt	nt
SMILES	PKD1 kinase inh	MEX-5 binding	RanGTP-Imp inh	Runt-SMMHC FRET	EBV gp42 block	Runt-CBFb FRET
COc1ccc(CN2C(=O)NC(=O)/C(=C\c3cc(OC)c(OC)c(OC)c3)C2=O)cc1	i	i	i	i	i	nt
CC(=O)c1cn(CC(=O)NCCc2c[nH]c3ccccc23)c2ccccc12	nt	i	i	nt	nt	nt
CN(C)c1ccc(/C=C/C=C/c2sc3ccccc3[n+]2C)cc1	nt	i	i	i	i	i
CC(C)OCCCNC(=O)c1c(N)n(CC2CCCO2)c2nc3ccccc3nc12 (stereo not drawn)	i	i	103	62	nt	74
CCCCn1c(NS(=O)(=O)c2ccc(C)cc2)c(C(=O)OCC)c2nc3ccccc3nc21	i	i	75.3	58.5	i	i
CN(C)CCN(C(=O)COc1ccc(Cl)cc1)c1nc2cc3c(cc2s1)OCO3	nt	i	i	nt	nt	nt
Oc1cc2c(cc1O)[C@H]1c3ccccc3CN[C@@H]1CC2	nt	-57	i	56	i	i
O=C1NC(=S)NC(=O)C1=Cc1ccc2c(c1)CCN2CCCCl	nt	i	i	i	71.2	i
O=c1c2ccccc2nc(-c2ccccc2Cl)n1-c1cccc(O)c1	nt	i	i	nt	nt	nt
CCCCCn1c(=O)c(C(=O)Nc2nc3ccccc3[nH]2)c(O)c2ccccc21	nt	i	i	i	i	i
COc1cc(/C=C2/C(=O)NC(=O)N(c3ccccc3)C2=O)ccc1O	i	i	i	i	i	i
COCC(C)OC(=O)c1c(N)n(Cc2ccco2)c2nc3ccccc3nc12 (stereo not drawn)	i	i	i	i	i	nt
O=C(N/N=C/c1c(O)n(Cc2ccccc2)c(=O)[nH]c1=O)c1ccccc1O	i	-35.7	i	i	i	i
COc1ccc2c3c([nH]c2c1)C(C)=NCC3	i	i	62	73	i	i
Clc1ccc2sc(C3CCNCC3)nc2c1	nt	i	i	nt	nt	nt
CC[n+]1c(/C=C/C=C/c2ccc(N(C)C)cc2)sc2ccccc21	nt	-28.5	i	i	i	i
CCC(=O)C(CCN1CCOCC1)(c1ccccc1)c1ccccc1	nt	i	i	nt	nt	nt
CCCNC(=O)c1c(N)n(CC2CCCO2)c2nc3ccccc3nc12 (stereo not drawn)	i	i	i	78	i	i
COc1cccc(N2C(=O)NC(=O)/C(=C/c3ccc4c(c3)Cc3ccccc3-4)C2=O)c1	i	-42.8	i	i	i	nt
COc1ccc2ccccc2c1CNCCc1ccccc1	nt	i	i	nt	nt	nt
COc1ccc(CN2C(=O)NC(=O)/C(=C\c3ccco3)C2=O)cc1	i	-46	i	i	i	i
O=P1(N(CCCl)CCCl)NCCCO1 (stereo not drawn)	nt	i	i	nt	nt	nt
COC(=O)N(c1ccccc1)P(=O)(Oc1ccccc1)Oc1ccccc1	nt	i	i	nt	nt	nt
